Test results as given in ChEMBL document CHEMBL3585281, “Antibacterial Labdane Diterpenoids from Vitex vestita” (2015).

Assays:
Format in all cases: functional
Bacillus cereus [1] = assay: Antibacterial activity against Bacillus cereus CIP 6624 after 18 hrs by agar dilution method
Procedure, shortened: (§1)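 Agar-dilution MIC against Gram-positive strains. Compounds in DMSO, geometric dilutions giving final 100−0.75 mg/L in Mueller Hinton agar. Strains grown 18 h at 37 °C in trypticase soy broth, diluted in sterile water, spotted by Steers inoculator (about 1000 UFC/spot). Plates incubated 18 h at 37 °C; DMSO blank; ofloxacin positive control. MIC = lowest concentration with no visible growth.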

Bacillus cereus [2] = assay: Antibacterial activity against Bacillus cereus N190 after 18 hrs by agar dilution method; procedure, shortened: as §1
Bacillus cereus [3] = assay: Antibacterial activity against Bacillus cereus N258 after 18 hrs by agar dilution method; procedure, shortened: as §1
Bacillus cereus [4] = assay: Antibacterial activity against Bacillus cereus N349 after 18 hrs by agar dilution method; procedure, shortened: as §1
Bacillus spizizenii = assay: Antibacterial activity against Bacillus subtilis ATCC 6633 after 18 hrs by agar dilution method; procedure, shortened: as §1
Corynebacterium striatum = assay: Antibacterial activity against Corynebacterium striatum N840 after 18 hrs by agar dilution method; procedure, shortened: as §1
Enterococcus avium = assay: Antibacterial activity against Enterococcus avium CIP 104053 after 18 hrs by agar dilution method; procedure, shortened: as §1
[5] = tested on: Enterococcus casseliflavus; assay: Antibacterial activity against Enterococcus casseliflavus N487 after 18 hrs by agar dilution method; procedure, shortened: as §1
[6] = tested on: Enterococcus casseliflavus; assay: Antibacterial activity against Enterococcus casseliflavus CIP 103018 after 18 hrs by agar dilution method; procedure, shortened: as §1
Enterococcus durans = assay: Antibacterial activity against Enterococcus durans CIP 104999 after 18 hrs by agar dilution method; procedure, shortened: as §1
Enterococcus faecalis [7] = assay: Antibacterial activity against Enterococcus faecalis CIP 103214 after 18 hrs by agar dilution method; procedure, shortened: as §1
Enterococcus faecalis [8] = assay: Antibacterial activity against Enterococcus faecalis CIP 104676 after 18 hrs by agar dilution method; procedure, shortened: as §1
Enterococcus faecalis [9] = assay: Antibacterial activity against Enterococcus faecalis N491 after 18 hrs by agar dilution method; procedure, shortened: as §1
Enterococcus faecalis [10] = assay: Antibacterial activity against Enterococcus faecalis N518 after 18 hrs by agar dilution method; procedure, shortened: as §1
Enterococcus faecalis [11] = assay: Antibacterial activity against Enterococcus faecalis N520 after 18 hrs by agar dilution method; procedure, shortened: as §1
Enterococcus faecium [12] = assay: Antibacterial activity against Enterococcus faecium CIP 103014 after 18 hrs by agar dilution method; procedure, shortened: as §1
Enterococcus faecium [13] = assay: Antibacterial activity against Enterococcus faecium CIP 107387 after 18 hrs by agar dilution method; procedure, shortened: as §1
Enterococcus faecium [14] = assay: Antibacterial activity against Enterococcus faecium N490 after 18 hrs by agar dilution method; procedure, shortened: as §1
Enterococcus faecium [15] = assay: Antibacterial activity against Enterococcus faecium N507 after 18 hrs by agar dilution method; procedure, shortened: as §1
Enterococcus faecium [16] = assay: Antibacterial activity against Enterococcus faecium N733 after 18 hrs by agar dilution method; procedure, shortened: as §1
Enterococcus faecium [17] = assay: Antibacterial activity against Enterococcus faecium N823 after 18 hrs by agar dilution method; procedure, shortened: as §1
Enterococcus gallinarum [18] = assay: Antibacterial activity against Enterococcus gallinarum CIP 105985 after 18 hrs by agar dilution method; procedure, shortened: as §1
Enterococcus gallinarum [19] = assay: Antibacterial activity against Enterococcus gallinarum N489 after 18 hrs by agar dilution method; procedure, shortened: as §1
Enterococcus gallinarum [20] = assay: Antibacterial activity against Enterococcus gallinarum N492 after 18 hrs by agar dilution method; procedure, shortened: as §1
Enterococcus hirae = assay: Antibacterial activity against Enterococcus hirae CIP 5855 after 18 hrs by agar dilution method; procedure, shortened: as §1
Listeria innocua = assay: Antibacterial activity against Listeria innocua E044 after 18 hrs by agar dilution method; procedure, shortened: as §1
Listeria monocytogenes [21] = assay: Antibacterial activity against Listeria monocytogenes CIP 103575 after 18 hrs by agar dilution method; procedure, shortened: as §1
Listeria monocytogenes [22] = assay: Antibacterial activity against Listeria monocytogenes N783 after 18 hrs by agar dilution method; procedure, shortened: as §1
Listeria monocytogenes [23] = assay: Antibacterial activity against Listeria monocytogenes N836 after 18 hrs by agar dilution method; procedure, shortened: as §1
Listeria monocytogenes [24] = assay: Antibacterial activity against Listeria monocytogenes N851 after 18 hrs by agar dilution method; procedure, shortened: as §1
Staphylococcus aureus [25] = assay: Antibacterial activity against Staphylococcus aureus ATCC 25923 after 18 hrs by agar dilution method; procedure, shortened: as §1
Staphylococcus aureus [26] = assay: Antibacterial activity against Staphylococcus aureus ATCC 9144 oxford after 18 hrs by agar dilution method; procedure, shortened: as §1
Staphylococcus aureus [27] = assay: Antibacterial activity against Staphylococcus aureus CIP 483 after 18 hrs by agar dilution method; procedure, shortened: as §1
Staphylococcus aureus [28] = assay: Antibacterial activity against Staphylococcus aureus CIP 53154 after 18 hrs by agar dilution method; procedure, shortened: as §1
Staphylococcus aureus [29] = assay: Antibacterial activity against Staphylococcus aureus CIP 53156 after 18 hrs by agar dilution method; procedure, shortened: as §1
Staphylococcus aureus [30] = assay: Antibacterial activity against Staphylococcus aureus CIP 5710 after 18 hrs by agar dilution method; procedure, shortened: as §1
Staphylococcus aureus [31] = assay: Antibacterial activity against Staphylococcus aureus CIP 7625 after 18 hrs by agar dilution method; procedure, shortened: as §1
Staphylococcus aureus [32] = assay: Antibacterial activity against Staphylococcus aureus CRBIP 2121 after 18 hrs by agar dilution method; procedure, shortened: as §1
[33] = tested on: Staphylococcus epidermidis; assay: Antibacterial activity against Staphylococcus epidermidis CIP 53124 after 18 hrs by agar dilution method; procedure, shortened: as §1
[34] = tested on: Staphylococcus haemolyticus; assay: Antibacterial activity against Staphylococcus haemolyticus CIP 8156 after 18 hrs by agar dilution method; procedure, shortened: as §1
[35] = tested on: Staphylococcus intermedius; assay: Antibacterial activity against Staphylococcus intermedius N987 after 18 hrs by agar dilution method; procedure, shortened: as §1
[36] = tested on: Staphylococcus lugdunensis; assay: Antibacterial activity against Staphylococcus lugdunensis ATCC 43809 after 18 hrs by agar dilution method; procedure, shortened: as §1
[37] = tested on: Staphylococcus saprophyticus; assay: Antibacterial activity against Staphylococcus saprophyticus CIP 76125 after 18 hrs by agar dilution method; procedure, shortened: as §1
[38] = tested on: Staphylococcus saprophyticus; assay: Antibacterial activity against Staphylococcus saprophyticus E260 after 18 hrs by agar dilution method; procedure, shortened: as §1
Mammaliicoccus sciuri = assay: Antibacterial activity against Staphylococcus sciuri N993 after 18 hrs by agar dilution method; procedure, shortened: as §1
Streptococcus agalactiae = assay: Antibacterial activity against Streptococcus agalactiae CIP 103227 after 18 hrs by agar dilution method; details: ATCC 13813; procedure, shortened: as §1

GENTAMICIN
MIC (Bacillus cereus [1]): 1 µM
MIC (Bacillus cereus [2]): 1 µM
MIC (Bacillus cereus [3]): 2 µM
MIC (Bacillus cereus [4]): 2 µM
MIC (Bacillus spizizenii): 0.3 µM
MIC (Corynebacterium striatum): > 278 µM
MIC (Enterococcus avium): 2 µM
MIC [5]: 9 µM
MIC [6]: 9 µM
MIC (Enterococcus durans): 17 µM
MIC (Enterococcus faecalis [7]): 35 µM
MIC (Enterococcus faecalis [8]): > 278 µM
MIC (Enterococcus faecalis [9]): > 278 µM
MIC (Enterococcus faecalis [10]): 70 µM
MIC (Enterococcus faecalis [11]): > 278 µM
MIC (Enterococcus faecium [12]): 17 µM
MIC (Enterococcus faecium [13]): > 278 µM
MIC (Enterococcus faecium [14]): > 278 µM
MIC (Enterococcus faecium [15]): > 278 µM
MIC (Enterococcus faecium [16]): > 278 µM
MIC (Enterococcus faecium [17]): > 278 µM
MIC (Enterococcus gallinarum [18]): 17 µM
MIC (Enterococcus gallinarum [19]): 4 µM
MIC (Enterococcus gallinarum [20]): 17 µM
MIC (Enterococcus hirae): 35 µM
MIC (Listeria innocua): 1 µM
MIC (Listeria monocytogenes [21]): 1 µM
MIC (Listeria monocytogenes [22]): 1 µM
MIC (Listeria monocytogenes [23]): 1 µM
MIC (Listeria monocytogenes [24]): 1 µM
MIC (Staphylococcus aureus [25]): 1 µM
MIC (Staphylococcus aureus [26]): 0.5 µM
MIC (Staphylococcus aureus [27]): 1 µM
MIC (Staphylococcus aureus [28]): 4 µM
MIC (Staphylococcus aureus [29]): 1 µM
MIC (Staphylococcus aureus [30]): 1 µM
MIC (Staphylococcus aureus [31]): 1 µM
MIC (Staphylococcus aureus [32]): > 278 µM
MIC [33]: 0.5 µM
MIC [34]: < 0.14 µM
MIC [35]: 139 µM
MIC [36]: 0.5 µM
MIC [37]: 0.3 µM
MIC [38]: < 0.14 µM
MIC (Mammaliicoccus sciuri): < 0.14 µM
MIC (Streptococcus agalactiae): 2 µM
